Source: ChEMBL document CHEMBL1153363, “Structure-activity relationships for a series of quinoline-based compounds active against replicating and nonreplicating Mycobacterium tuberculosis” (J Med Chem, 2009)
Converted amounts (≈) assume the structure as drawn.

Experiments:
Format in all cases: functional
Conditions in all cases: 168 h
[1] = test system: Mycobacterium tuberculosis; experiment: Antitubercular activity against streptomycin-resistant Mycobacterium tuberculosis H37Rv ATCC 27294 after 7 days by microplate alamar blue assay
In short: (§1)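 12.8 mM DMSO stocks; two-fold dilutions in Middlebrook 7H12 broth, final 128 to 0.5 µM. Inoculum 2 × 10⁵ cfu/mL, 37 °C. On day 7, Tween 80 plus Alamar Blue added; fluorescence read (ex 530/em 590 nm) after 16-24 h more. MIC = lowest concentration giving ≥90% fluorescence drop versus bacteria-only controls; mean of two runs. RMP and INH positive controls.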

[2] = test system: Mycobacterium tuberculosis; experiment: Antitubercular activity against rifampin-resistant Mycobacterium tuberculosis H37Rv ATCC 27294 after 7 days by microplate alamar blue assay; in short: as §1
[3] = test system: Mycobacterium tuberculosis; experiment: Antitubercular activity against isoniazid-resistant Mycobacterium tuberculosis H37Rv ATCC 27294 after 7 days by microplate alamar blue assay; in short: as §1

Compound	MIC [1] [µM]	MIC [2] [µM]	MIC [3] [µM]
CCOC(=O)c1cc(-c2cccc(Oc3cc(C(F)(F)F)nc4ccccc34)c2)on1	1.4 (≈ 0.6 µg/mL)	1.27 (≈ 0.544 µg/mL)	1.63 (≈ 0.698 µg/mL)
CCOC(=O)c1cc(COc2cc(C(F)(F)F)nc3cc(C(F)(F)F)cc(C(F)(F)F)c23)on1	1.55 (≈ 0.779 µg/mL)	0.99 (≈ 0.497 µg/mL)	0.98 (≈ 0.492 µg/mL)
NNC(=O)c1ccncc1 [ISONIAZID]	0.45 (≈ 0.0617 µg/mL)	0.43 (≈ 0.059 µg/mL)	> 128
CO[C@H]1/C=C/O[C@@]2(C)Oc3c(C)c(O)c4c(O)c(c(/C=N/N5CCN(C)CC5)c(O)c4c3C2=O)NC(=O)/C(C)=C\C=C\[C@H](C)[C@H](O)[C@@H](C)[C@@H](O)[C@@H](C)[C@H](OC(C)=O)[C@@H]1C [RIFAMPIN]	0.05 (≈ 0.0411 µg/mL)	> 32	0.06 (≈ 0.0494 µg/mL)
CN[C@@H]1[C@H](O[C@H]2[C@H](O[C@H]3[C@H](O)[C@@H](O)[C@H](N=C(N)N)[C@@H](O)[C@@H]3N=C(N)N)O[C@@H](C)[C@]2(O)C=O)O[C@@H](CO)[C@H](O)[C@H]1O [STREPTOMYCIN]	> 32	0.2 (≈ 0.116 µg/mL)	0.38 (≈ 0.221 µg/mL)
